Assay results reported in ChEMBL document CHEMBL2046290, “Ureido-substituted sulfamates show potent carbonic anhydrase IX inhibitory and antiproliferative activities against breast cancer cell lines” (Bioorg Med Chem Lett, 2012).
Active and inactive are the calls of the source. The rule behind the calls is not given here.

Legend:
MDA-MB-361 = test: Antiproliferative activity against human MDA-MB-361 cells at 100 uM after 5 days by SRB assay under normoxic condition; type: functional, cell-based
In short: (§1)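 Cells seeded at 1 × 10^3 per well, adhered 48 h, medium removed, then exposed to compound at 100 μM. After 5 days, growth measured by SRB: fixed with cold 25% TCA 1 h at 4 °C, stained with SRB in 1% acetic acid 30 min at room temperature, dye solubilised in 10 mM Tris pH 10.5, read at 540. Values expressed relative to untreated control (1.0).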

ZR-75-1 = test: Antiproliferative activity against human ZR-75-1 cells at 100 uM after 5 days by SRB assay under normoxic condition; type: functional, cell-based; in short: as §1
MCF7 [1] = test: Antiproliferative activity against human MCF7 cells after 5 days by SRB assay under hypoxic condition; type: functional, cell-based
In short: (§2)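 MCF7 seeded at 3 × 10^3 per well, adhered 48 h, then equilibrated 6 h at 0.5% O2 in a hypoxia station. Compounds added in hypoxic medium across 0.1–100 μM. After 5 days, proliferation measured by SRB: cold 25% TCA fixation 1 h at 4 °C, SRB in 1% acetic acid 30 min, solubilised in 10 mM Tris pH 10.5, read at 540.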

MCF7 [2] = test: Antiproliferative activity against human MCF7 cells at 30 uM after 5 days by SRB assay under hypoxic condition; type: functional, cell-based; in short: as §2
SK-BR-3 = test: Antiproliferative activity against human SKBR3 cells at 100 uM after 5 days by SRB assay under normoxic condition; type: functional, cell-based; in short: as §1
MCF-10A = test: Antiproliferative activity against human MCF10A cells at 100 uM after 5 days by SRB assay under normoxic condition; type: functional, cell-based; in short: as §1
MCF7 [3] = test: Antiproliferative activity against human MCF7 cells at 10 uM after 5 days by SRB assay under hypoxic condition; type: functional, cell-based; in short: as §2
Carbonic anhydrase 9 = Carbonic anhydrase 9 (Homo sapiens, UniProt Q16790); test: Inhibition of human carbonic anhydrase 9 preincubated for 15 mins measured for 10 to 100 sec using phenol red indicator-based stopped flow assay
In short: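 In-house recombinant human enzyme; stopped-flow CO2 hydration at 1.7–17 mM CO2, with 0.2 mM phenol red read at 557 nm in 20 mM Hepes pH 7.5 and 20 mM Na2SO4. Inhibitor (diluted from 0.1 mM aqueous stock to 0.01 nM) preincubated with enzyme 15 min at room temperature. Initial rates taken over 10–100 s, uncatalysed rate subtracted. Ki by non-linear least squares, mean of at least three determinations.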

Ki (Carbonic anhydrase 9)	Structure (SMILES)	Activity (MDA-MB-361)	Activity (ZR-75-1)	Activity (MCF7 [1])	Activity (MCF7 [2])	Activity (SK-BR-3)	Activity (MCF-10A)	Activity (MCF7 [3])
–	NS(=O)(=O)Oc1ccc(NC(=O)Nc2ccc(F)cc2)cc1	Active	Active	Dose-dependent effect	Active	Active	Active	Active
16 nM	NS(=O)(=O)Oc1ccc(NC(=O)Nc2ccc(Cc3ccccc3)cc2)cc1	–	–	–	–	–	–	–
8 nM	CCOC(=O)c1ccc(NC(=O)Nc2ccc(OS(N)(=O)=O)cc2)cc1	–	–	–	–	–	–	–
–	NS(=O)(=O)Oc1ccc(NC(=O)Nc2c(F)c(F)c(F)c(F)c2F)cc1	Active	Active	Dose-dependent effect	Active	Active	Active	Active
–	NS(=O)(=O)Oc1ccc(NC(=O)Nc2ccc(Oc3ccccc3)cc2)cc1	Active	Active	Dose-dependent effect	Active	Active	Active	Active
12 nM	CCOC(=O)c1cccc(NC(=O)Nc2ccc(OS(N)(=O)=O)cc2)c1	–	–	–	–	–	–	–
–	NS(=O)(=O)Oc1ccc(NC(=O)Nc2ccc([N+](=O)[O-])cc2)cc1	Active	Active	Dose-dependent effect	Active	Active	Active	Active
15 nM	NS(=O)(=O)Oc1ccc(NC(=O)NCCc2cccc3ccccc23)cc1	–	–	–	–	–	–	–
–	NS(=O)(=O)Oc1ccc(NC(=O)NCCc2ccccc2)cc1	Active	Active	Dose-dependent effect	Active	Active	Active	Active
8 nM	CCOC(=O)c1ccccc1NC(=O)Nc1ccc(OS(N)(=O)=O)cc1	–	–	–	–	–	–	–
7 nM	CC(C)(C)OC(=O)N1CCC(NC(=O)Nc2ccc(OS(N)(=O)=O)cc2)CC1	–	–	–	–	–	–	–
–	CN(C)c1ccc(NC(=O)Nc2ccc(OS(N)(=O)=O)cc2)cc1	Active	Active	Dose-dependent effect	Active	Active	Active	Active
–	Cc1cc(C)cc(NC(=O)Nc2ccc(OS(N)(=O)=O)cc2)c1	Active	Active	–	Active	Active	Active	Active
–	NS(=O)(=O)Oc1ccc(NC(=O)Nc2ccc(Cl)cc2)cc1	Active	Active	Dose-dependent effect	Active	Active	Active	Active
–	COc1ccc(NC(=O)Nc2ccc(OS(N)(=O)=O)cc2)cc1	Active	Active	Dose-dependent effect	Active	Active	Active	Active
